Here are results for four molecules from ChEMBL document CHEMBL1125107, “Cephalosporin 3'-quinolone esters with a dual mode of action” (J Med Chem, 1990).

Data set [1] deals with Proteus mirabilis. The experiment in a line: In vitro antibacterial activity was determined against Proteus mirabilis 90. The class given is functional. The gist of the method:
(§1)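 MIC by serial 2-fold dilution in Mueller-Hinton broth; results given as minimum inhibitory concentrations (nmol/mL).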

In data set [2] the test system is Enterobacter cloacae. The experiment in a line: In vitro antibacterial activity was determined against Enterobacter cloacae P99 (Class Ia beta-lactamase overproducer). It counts as functional. The gist of the method:
as §1

The test system of data set [3] is Streptococcus pneumoniae. The data set can be described thus: In vitro antibacterial activity was determined against Streptococcus pneumoniae 6301. The class given is functional. The essentials:
(§2)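 Broth MIC determination: serial 2-fold dilutions in Mueller-Hinton broth by standard methodology; the lowest concentration inhibiting growth is reported as the MIC, in nmol/mL.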

Data set [4] relates to Proteus vulgaris. The data set can be described thus: In vitro antibacterial activity was determined against Proteus vulgaris 1028BC (Class Ic beta-lactamase overproducer. It counts as functional. The gist of the method:
as §1

The subject of data set [5] is Staphylococcus aureus. The experiment in a line: In vitro antibacterial activity was determined against Staphylococcus aureus 95 (Methicillin-resistant, high-level beta-lactamase producer). It counts as functional. The essentials: (§3)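 Serial 2-fold broth dilution in Mueller-Hinton broth, run by standard methodology; read-out is the minimum inhibitory concentration (MIC).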

Data set [6] has as its system Citrobacter freundii. The experiment in a line: In vitro antibacterial activity was determined against Citrobacter freundii BS-16. It counts as functional. The essentials: as §1
In data set [7] the test system is Pseudomonas aeruginosa. The experiment in a line: In vitro antibacterial activity was determined against Pseudomonas aeruginosa 18S/H (Class Id beta-lactamase overproducer). It counts as functional. The essentials: as §2
Data set [8] has as its system Enterococcus faecalis. The data set can be described thus: In vitro antibacterial activity was determined against Enterococcus faecalis ATCC 29212. It counts as functional. The essentials: as §1
Data set [9] concerns Streptococcus pyogenes. The data set can be described thus: In vitro antibacterial activity was determined against Streptococcus pyogenes 4. It counts as functional. The essentials: as §2
Data set [10] relates to Staphylococcus aureus. The data set can be described thus: In vitro antibacterial activity was determined against Staphylococcus aureus 1059B (inducible, high level beta-lactamase producer). It counts as functional. The essentials: as §3
For data set [11], the system named is Staphylococcus aureus. The data set can be described thus: In vitro antibacterial activity was determined against Staphylococcus aureus ATCC 29213 (inducible, low level beta-lactamase producer). It counts as functional. The essentials:
as §3

Data set [12] has as its system Escherichia coli. The data set can be described thus: In vitro antibacterial activity was determined against Escherichia coli TEM-1 (TEM-1 (class IIIa) beta-lactamase producer). It counts as functional. The essentials: as §1
For data set [13], the system named is Serratia marcescens. The data set can be described thus: In vitro antibacterial activity was determined against Serratia marcescens 1071. It counts as functional. The essentials: as §2
The test system of data set [14] is Staphylococcus aureus. The data set can be described thus: In vitro antibacterial activity was determined against Staphylococcus aureus 1059B ( inducible, high level beta-lactamase producer). It counts as functional. The gist of the method:
as §2

Data set [15] concerns Escherichia coli. The experiment in a line: In vitro antibacterial activity was determined against Escherichia coli UB 1005. The class given is functional. The gist of the method: as §1
For data set [16], the system named is Pseudomonas aeruginosa. The data set can be described thus: In vitro antibacterial activity was determined against Pseudomonas aeruginosa ATCC 27853. The class given is functional. The essentials: as §2
In data set [17] the test system is Staphylococcus aureus. The experiment in a line: In vitro antibacterial activity was determined against Staphylococcus aureus ATCC 29213 ( inducible, low level beta-lactamase producer). It counts as functional. The essentials: as §2
Data set [18] can be described thus: Evaluated for its stability in Mueller-Hinton broth at 37 degrees Celsius as determined by HPLC analysis. As to conditions: pH 6.5.
Data set [19] in a line: Toxicity was determined. It counts as organism-based. As to conditions: mouse, in vivo. The gist of the method:
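Acute toxicity in mice after intravenous dosing, expressed as LD50 (mg/kg iv).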

Data set [20] is described as follows: Evaluated for its stability in human plasma pH 6.5 at 37 degrees Celsius as determined by HPLC analysis. It counts as ADME.
The nature of data set [21]: Half life period in rat after (i.v.) administration of a dose of 20 mg/kg. As to conditions: in vivo, iv. Set-up: dose 20 mg/kg, route intravenous. The class given is ADME, organism-based. The gist of the method: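 Rats given 20 mg/kg iv; plasma half-life determined.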
The test system of data set [22] is Proteus vulgaris. The experiment in a line: In vitro antibacterial activity was determined against Proteus vulgaris 1028 BC (Class Ic beta-lactamase overproducer). The class given is functional. The gist of the method: as §1
Data set [23] relates to Pseudomonas aeruginosa. The data set can be described thus: In vitro antibacterial activity was determined against Pseudomonas aeruginosa 18S/H ( Class Id beta-lactamase overproducer). It counts as functional. The gist of the method:
as §2

The test system of data set [24] is Proteus vulgaris. The experiment in a line: Minimum inhibitory concentration against Proteus vulgaris 1028 BC (Class Ic beta-lactamase overproducer). It counts as functional. The essentials:
as §2

Data set [25] deals with Streptococcus pneumoniae. The data set can be described thus: Minimum inhibitory concentration against Streptococcus pneumoniae 6301. The class given is functional. The gist of the method: as §2
Data set [26] concerns Staphylococcus aureus. The experiment in a line: Minimum inhibitory concentration against Staphylococcus aureus 95 (Methicillin-resistant, high-level beta-lactamase producer). The class given is functional. The gist of the method:
as §3

In data set [27] the test system is Proteus mirabilis. The experiment in a line: Evaluated for the minimum inhibitory concentration against Proteus mirabilis 90.
Data set [28] deals with Streptococcus pyogenes. The experiment in a line: Minimum inhibitory concentration against Streptococcus pyogenes 4. The class given is functional. The gist of the method: as §2
Data set [29] relates to Pseudomonas aeruginosa. The data set can be described thus: Minimum inhibitory concentration against Pseudomonas aeruginosa ATCC 27853. It counts as functional. The essentials: as §2
For data set [30], the system named is Pseudomonas aeruginosa. The data set can be described thus: Evaluated for the minimum inhibitory concentration against Pseudomonas aeruginosa 18S/H (Class Id beta-lactamase overproducer). It counts as functional. The essentials: as §1
Data set [31] has as its system Escherichia coli. The data set can be described thus: Evaluated for the minimum inhibitory concentration against Escherichia coli UB 1005. It counts as functional. The gist of the method: as §1
Data set [32] has as its system Proteus vulgaris. The experiment in a line: Evaluated for the minimum inhibitory concentration against Proteus vulgaris 1028 BC ( Class Ic beta-lactamase overproducer). It counts as functional. The essentials:
as §1

The test system of data set [33] is Pseudomonas aeruginosa. The experiment in a line: Evaluated for the minimum inhibitory concentration against Pseudomonas aeruginosa 18S/H ( Class Id beta-lactamase overproducer). It counts as functional. The gist of the method:
as §1

≈ marks a conversion by molar mass, not a printed value.

Usually MIC stands for the lowest concentration found to suppress growth. The low end stands for greater potency, the high end for weaker potency. With `CCn1cc(C(=O)O)c(=O)c2cc(F)c(N3CCSCC3)cc21`, the MIC stood at 16 µg/mL (≈ 47.6 µM) in data set [1]; 0.125 µg/mL (≈ 0.372 µM) in data set [2]; 16 µg/mL (≈ 47.6 µM) in data set [3]; 0.5 µg/mL (≈ 1.49 µM) in data set [4]; 0.063 µg/mL (≈ 0.187 µM) in data set [5]; 16 µg/mL (≈ 47.6 µM) in [6]. The MIC worked out at 1 µg/mL (≈ 2.97 µM) in data set [7]; 1 µg/mL (≈ 2.97 µM) in [8]; 8 µg/mL (≈ 23.8 µM) in data set [9]; 0.125 µg/mL (≈ 0.372 µM) in data set [10]; 0.063 µg/mL (≈ 0.187 µM) in data set [11]; 0.5 µg/mL (≈ 1.49 µM) in data set [12]. For the same molecule, the MIC in [13] stood at 0.25 µg/mL (≈ 0.743 µM).
As usually defined, the half-life is the time needed for the level to fall by half in the phase considered. Higher therefore signals slow decline. The LD50 is the dose at which mortality reaches 50%. A high value points to a less toxic substance. In the case of `CCn1cc(C(=O)OCC2=C(C(=O)O)N3C(=O)[C@@H](NC(=O)COc4ccccc4)C3SC2)c(=O)c2cc3c(cc21)OCO3` (stereo not given in full), the MIC in data set [14] was 0.5 µg/mL (≈ 0.823 µM); in [15] it was 32 µg/mL (≈ 52.7 µM); in [1] it was 4 µg/mL (≈ 6.58 µM); in data set [16], above 256 µg/mL; in data set [2], 0.5 µg/mL (≈ 0.823 µM); in [17] it was 0.25 µg/mL (≈ 0.411 µM). The minimal inhibitory concentration (MIC) is 4 µg/mL (≈ 6.58 µM) in data set [5]; 2 µg/mL (≈ 3.29 µM) in data set [6]; 64 µg/mL (≈ 105 µM) in data set [8]; 1 µg/mL (≈ 1.65 µM) in data set [12]; 1 µg/mL (≈ 1.65 µM) in data set [13]; 0.25 µg/mL (≈ 0.411 µM) in data set [22]. In data set [23], it took 16 µg/mL (≈ 26.3 µM) to inhibit growth (MIC). Also, the values for the half-life in data set [18], in [20] and in [21] were 11.2 h, 6 h and 0.217 h, respectively. The molecule also registered a median lethal dose (LD50) in data set [19] above 500 mg/kg.
Turning to `CN1CCN(c2c(F)cc3c(=O)c(C(=O)OCC4=C(C(=O)O)N5C(=O)[C@@H](NC=O)C5SC4)cn(CCF)c3c2F)CC1` (stereo not given in full), the MIC in [24] was 0.5 µg/mL (≈ 0.82 µM); in data set [25] it was 0.25 µg/mL (≈ 0.41 µM); in [26] it was 32 µg/mL (≈ 52.5 µM); in [27], 32 µg/mL (≈ 52.5 µM); in data set [28], 0.25 µg/mL (≈ 0.41 µM); in data set [29] it was above 128 µg/mL. In addition, the MIC in data set [30] was 64 µg/mL (≈ 105 µM); in [31], 32 µg/mL (≈ 52.5 µM).
`CCn1cc(C(=O)OCC2=C(C(=O)O)N3C(=O)[C@@H](NC(=O)/C(=N/OC)c4csc(N)n4)C3SC2)c(=O)c2cc(F)c(N3CCCC3)cc21` (stereo not given in full): the minimum inhibitory concentration (MIC) in [25] was below 0.008 µg/mL; in data set [26] it was 0.5 µg/mL (≈ 0.715 µM); in data set [28], 1 µg/mL (≈ 1.43 µM); in data set [32], 4 µg/mL (≈ 5.72 µM); in [29], above 128 µg/mL; in [33] it was 32 µg/mL (≈ 45.7 µM). The molecule also yielded an MIC in data set [31] of 0.5 µg/mL (≈ 0.715 µM).
